In ChEMBL document CHEMBL1141351, “Inhibitors of osteoclast differentiation from Cephalotaxus koreana” (J Nat Prod, 2007) one finds inhibition and IC50 data, which are given here for 8 compounds.

Assay [1] relates to Osteoclast. In words: Inhibition of ICR mouse osteoclast differentiation at 1.0 ug/mL. It counts as functional. In a few lines:
(§1)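 Co-culture of bone marrow cells (femora, 6-week-old ddY mice; 2.5×10^5 cells/cm²) with calvarial osteoblastic cells (newborn ICR mice, collagenase digestion; 4 × 10⁴ cells/cm²) in α-MEM/10% FBS with 1,25(OH)₂D₃ (1 × 10⁻⁸ M) and dexamethasone (1 × 10⁻⁷ M). DMSO stocks (2 mg/mL) were filter-sterilized and added at 0.1 or 1.0 μg/mL. Medium was changed every 2 days. On day 6, cells were formaldehyde-fixed and TRAP-stained. TRAP(+) multinucleated cells with >6–7 nuclei were counted. Results are % inhibition versus control, as mean ± SD of three replicates, with Student's t-test.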

Assay [2] deals with Osteoclast. Put plainly: Inhibition of ICR mouse osteoclast differentiation at 0.1 ug/mL. It counts as functional. In a few lines:
as §1

For assay [3], the system named is Osteoclast. In words: Induction of mouse osteoclast apoptosis. It counts as functional, cell-based.

For orientation: inhibition means the relative decrease from the control value, in per cent. The low end stands for a response near the control, the high end for a response far below the control. Take `O=c1cc(-c2ccc(O)cc2)oc2c(O)c(O)cc(O[C@@H]3O[C@H](CO)[C@@H](O)[C@H](O)[C@H]3O)c12`: the inhibition at 1 µg/mL in the assay with Osteoclast [1] was 86%. Also, at 0.1 µg/mL the inhibition with Osteoclast [2] was 63%. The corresponding values for `CC(=O)OC[C@H]1O[C@@H](Oc2c(-c3ccc(O)c(O)c3)oc3cc(O)cc(O)c3c2=O)[C@H](O)[C@@H](O)[C@@H]1O` are 65% and 51%.

Take `C[C@H]1O[C@@H](OC[C@H]2O[C@@H](Oc3c(-c4ccc(O)cc4)oc4cc(O)cc(O)c4c3=O)[C@H](O)[C@@H](O)[C@@H]2O)[C@@H](O)[C@@H](O)[C@@H]1O`: the inhibition at 1 µg/mL in the assay with Osteoclast [1] is 85%. 0.1 µg/mL produced 68% inhibition in the assay with Osteoclast [2]. `COc1ccc(-c2oc3cc(O)cc(O)c3c(=O)c2O[C@@H]2O[C@H](CO[C@@H]3O[C@H](C)[C@@H](O)[C@H](O)[C@@H]3O)[C@@H](O)[C@H](O)[C@H]2O)cc1O` gave an inhibition at 1 µg/mL with Osteoclast [1] of 63%. This compound came in with an inhibition at 0.1 µg/mL in the assay on Osteoclast [2] of 40%. In the same order, the values of `O=c1cc(-c2ccc(O)cc2)oc2cc(O)cc(O)c12` [APIGENIN] are 65% and 45%. For orientation: IC50 means the concentration needed to halve the response being measured. Read a high IC50 as lower potency. As for `O=c1c(O)c(-c2ccc(O)cc2)oc2cc(O)cc(O)c12` [KAEMPFEROL], the half-inhibitory concentration (IC50) in the assay with Osteoclast [3] was determined as 1.6 µM. Turning to `O=c1c(O)c(-c2ccc(O)c(O)c2)oc2cc(O)cc(O)c12` [QUERCETIN], 5.3 µM corresponded to half-maximal inhibition with Osteoclast [3] (IC50). For the compound `C[C@@H]1O[C@@H](Oc2c(-c3ccc(O)c(O)c3)oc3cc(O)cc(O)c3c2=O)[C@H](O)[C@H](O)[C@H]1O` [QUERCITRIN], in the assay with Osteoclast [1], testing at 1 µg/mL gave an inhibition of 67%. The same compound came in with an inhibition at 0.1 µg/mL with Osteoclast [2] of 56%.
